According to PubChem BioAssay AID449757 (Broad Institute, 2010):
Active and inactive are the calls of the source.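 How the source made its calls: active means compounds whose fitted caspase activation midpoint falls no more than tenfold above the top tested dose; inconclusive means flat fit with activity between 30 and 70 percent, or failed fit; inactive means the rest.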

These molecules were tested on MEF Flag-A1-IRES-BIM, caspase-Glo luminescence, 3 h (assay: caspase activation in A1/BIM-primed MEFs, dose response, A1 (Bcl2A1) inhibitor project, cell-based, alternate construct, luminescence (AID 449757)).
Outline: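 Assay system: mouse embryonic fibroblasts primed via Flag-A1-IRES-BIM expression construct; quantity: 2500 cells per well, seeded one day before compound; medium: RPMI-1640 growth medium with 10% FBS; doses: 100 nL compound added per well by pin transfer; timing: 3-h compound at 37 °C, 30-min cooling, 1-h reagent at RT; measured by: CaspaseGlo luminescence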

**Q.** O=C(Nc1ccc([N+](=O)[O-])cc1)C(Cc1ccccc1)N1C(=O)c2cccc3cccc(c23)C1=O (centres undefined) was tested. Which AC50 did it give?
**A.** The AC50 was > 35 µM (inactive).

**Q.** For CCOC(=O)/C(=C\c1cccnc1)C(=O)c1cc(C(C)=O)c(Nc2ccccc2)s1, which AC50 is on record?
**A.** Its AC50 is 4.1 µM.

**Q.** With CCOC(=O)/C(=C\c1ccc([N+](=O)[O-])cc1)C(=O)c1cc(C(C)=O)c(Nc2ccccc2)s1 as the molecule, how does the AC50 read?
**A.** The AC50 was 1.81 µM.

**Q.** With CCOc1cc(/C=C2/C(=N)N3C=CSC3=NC2=O)ccc1OCCCOc1ccccc1C as the molecule, how does the AC50 read?
**A.** Its AC50 is 35.4 µM.

**Q.** Which AC50 does the source give for COc1cc(/C=C/[N+](=O)[O-])ccc1OC(=O)c1cccnc1 here?
**A.** Its AC50 is 9.63 µM.

**Q.** For Cc1ccc(C)c(S(=O)(=O)NCC(=O)Nc2sc3c(c2C(N)=O)CCC(C)C3)c1 (centres undefined), which AC50 is on record?
**A.** Its AC50 is > 35 µM (inactive).

**Q.** How did the AC50 turn out when COc1ccc(NC(=O)CSc2nc3ccc(Nc4nc(N5CCOCC5)nc(N5CCOCC5)n4)cc3s2)cc1 was run?
**A.** Its AC50 is > 35 µM (inactive).

**Q.** CCCCCCCC/C=C\CCCCCCCC(=O)NCCc1ccc(O)c(O)c1 was tested. Which AC50 did it give?
**A.** Its AC50 is 11.6 µM.

**Q.** O=C(NCc1ccccc1Cl)c1cccc2c1C(=O)c1ccc(-c3ccc(OC(F)(F)F)cc3)cc1S2(=O)=O was tested. Which AC50 did it give?
**A.** The AC50 was > 35 µM (inactive).

**Q.** For O=C(N=Nc1c(O)[nH]c2ccc([N+](=O)[O-])cc12)c1cc(-c2ccccc2Cl)nc2ccccc12, which AC50 is on record?
**A.** The AC50 was > 35 µM (inactive).

**Q.** With Cc1ccc(Sc2c([N+](=O)[O-])c(=O)n(C)c3ccccc23)cc1 as the molecule, how does the AC50 read?
**A.** Its AC50 is > 35 µM (inactive).

**Q.** For COc1ccccc1C(=O)Nc1ccnn1C1CCN(Cc2cn(C)c3ccccc23)CC1, which AC50 is on record?
**A.** The AC50 was > 35 µM (inactive).

**Q.** Which AC50 does the source give for COc1cc(/C=C(/C#N)c2nc3ccccc3[nH]2)ccc1OCC(=O)Nc1ccccc1C(C)C here?
**A.** Its AC50 is 16.1 µM.

**Q.** For CC1=NNC(=O)/C1=C\c1cn(-c2ccccc2)nc1-c1cccs1, which AC50 is on record?
**A.** The AC50 was 14.2 µM.

**Q.** For CC(=O)Nc1ccc(NC(=O)C(C)OC(=O)/C=C/c2cn(-c3ccccc3)nc2-c2cccnc2)cc1 (centres undefined), which AC50 is on record?
**A.** Its AC50 is 27.5 µM.

**Q.** Which AC50 does the source give for Oc1ccc(/C=N/N2CCN(C3c4ccccc4-c4ccccc43)CC2)cc1O here?
**A.** Its AC50 is 24 µM.

**Q.** Nc1c(C(=O)Nc2ccc(S(=O)(=O)N3CCCC3)cc2)sc2nc3ccc(OC(F)(F)F)cc3cc12 was tested. Which AC50 did it give?
**A.** The AC50 was 23.3 µM.

**Q.** COc1ccc(-c2oc(=O)c3cc(OC)c(OC)cc3c2/C=C/c2cccc([N+](=O)[O-])c2)cc1 was tested. Which AC50 did it give?
**A.** Its AC50 is > 35 µM (inactive).

**Q.** For O=C(Nc1ccc(Cl)cc1Cl)c1cccc(N2C(=O)C=CC2=O)c1, which AC50 is on record?
**A.** Its AC50 is 19.1 µM.

**Q.** CC(C)CCN(C(=O)Cc1ccc(Cl)c(Cl)c1)c1c(N)n(Cc2ccccc2)c(=O)[nH]c1=O was tested. Which AC50 did it give?
**A.** Its AC50 is 16.9 µM.

**Q.** Which AC50 does the source give for COc1ccc(Cn2c(SCc3ccc(C)cc3)nc3cc(OC)c(OC)cc3c2=N)cc1Cl here?
**A.** The AC50 was > 35 µM (inactive).

**Q.** For COC(=O)c1ccc2c(c1)C(C)(C)C(/C=C/c1ccc(O)cc1)=[N+]2C, which AC50 is on record?
**A.** The AC50 was 12.4 µM.

**Q.** Which AC50 does the source give for Cc1cc(NC(=O)CSc2nc3cc(Cl)ccc3c(=O)n2Cc2ccco2)no1 here?
**A.** Its AC50 is > 35 µM (inactive).

**Q.** How did the AC50 turn out when Cc1ccc2c(c1)C(=O)C(=O)N2Cc1ccc(Br)cc1 was run?
**A.** Its AC50 is > 35 µM (inactive).
